Screening results: PubChem, The Scripps Research Institute Molecular Screening Center
TAAR1 antag – human TAAR1 antagonists, primary screen, Fluo-8 calcium fluorescence, CHO RD-HGA16 cells; Trace amine-associated receptor 1 (Homo sapiens), Q96RJ0; antagonist; inhibition, % at 3 µM; actives 1.5% (n = 360,000);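 active means inhibition above a per-plate cutoff, the mean inhibition of test compounds on that plate plus 3 SD, cut at about 49% in these data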;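 further: 0% = DMSO plus EC80 beta-PEA response and 100% = DMSO alone without agonist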
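Test system: hTAAR1-expressing CHO RD-HGA16 cells, Gα16-coupled; Probe or stimulus: EC80 β-phenethylamine stimulus; Compound dosing: single nominal final test compound concentration of 3 µM; Timing: 140 s kinetic read after compound, 140 s after agonist; Signal: Fluo-8 calcium-sensitive fluorescence; Measure: % inhibition of agonist calcium response; Controls: DMSO and EC80 PEA controls.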
CHO parental Ca – ATP-evoked calcium signal inhibitors, parental CHO, primary screen, counter-screen for OX1R antagonist project, cell-based, fluorescence, Fluo-8 calcium dye | parental CHO-K1, ATP-induced calcium, Fluo-8 fluorescence | inhibition, % at 5.6 µM | actives 0.63% (n = 330,000);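 active means inhibition above that plate's mean sample inhibition plus 3 SD, cut at about 26% in these data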;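 further: 0% = ATP-challenged DMSO wells and 100% = DMSO wells without ATP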
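material = parental CHO cells | also added = ATP as calcium-mobilizing challenge | dosing = single point at 5.6 µM | detection = intracellular calcium via Fluo-8 no-wash fluorescent dye | read-out = % inhibition | benchmarks = low control ATP plus DMSO, high control DMSO only | repeats = one well per compound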
TAAR1 ag – human TAAR1 agonists, primary screen, Fluo-8 calcium fluorescence, CHO RD-HGA16 cells; activation, % at 3 µM; actives 0.99% (n = 360,000); AID 624467, 2012; vehicle wells 0%, saturating PEA agonist 100%; Trace amine-associated receptor 1 (Homo sapiens), Q96RJ0;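 active means activation above the mean activation of all test compounds in the run plus 3 SD, cut at about 38% in these data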
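Assay system – CHO-derived RD-HGA16 cells with stable Gα16 and human TAAR1 · Compound dosing – one-point dosing at 3 µM (nominal) · Incubation – 17-24 h seeding, 75 min 37 °C dye, 30 min RT · Measured by – kinetic Fluo-8 calcium fluorescence · Control set – DMSO vehicle as 0%, PEA at EC100 as 100% · Repeats – single well for each compound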
OX1R antag-1 – antagonists of human orexin 1 receptor (OX1R) | OX1R-expressing cells, FRET antagonist read-out | AID 485270, 2010 | Orexin/Hypocretin receptor type 1 (Homo sapiens), O43613 | inhibition, % at 6.6 µM | actives 1.8% (n = 330,000); in the data active means inhibition mostly above about 38%, no sharp cut-off; inactive means mostly below about 40%;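 further: 0% = agonist challenge alone and 100% = reference antagonist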
Target sequence (O43613 whole entry, looked up): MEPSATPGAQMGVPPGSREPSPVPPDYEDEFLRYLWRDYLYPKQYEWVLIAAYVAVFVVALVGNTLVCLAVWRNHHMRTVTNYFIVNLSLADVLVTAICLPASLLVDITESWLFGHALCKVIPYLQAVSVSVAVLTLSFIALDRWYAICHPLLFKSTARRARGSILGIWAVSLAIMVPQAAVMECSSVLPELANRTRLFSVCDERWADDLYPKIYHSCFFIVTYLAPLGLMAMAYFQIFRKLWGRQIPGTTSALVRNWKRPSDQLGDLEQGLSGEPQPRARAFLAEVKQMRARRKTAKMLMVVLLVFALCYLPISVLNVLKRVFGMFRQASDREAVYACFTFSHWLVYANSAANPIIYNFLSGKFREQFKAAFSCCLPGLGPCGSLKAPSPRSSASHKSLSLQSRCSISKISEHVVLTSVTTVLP
GPR7 antag – GPR7 receptor antagonists, primary screen, cell-based, fluorescence, single concentration; actives 1.1% (n = 290,000); GPR7-expressing cells, fluorescence antagonist assay; AID 1861, 2009; Neuropeptides B/W receptor type 1 (Homo sapiens), P48145; inhibition, % at 4.4 µM; in the data active means inhibition above about 16%, passing the limit was not always enough;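 further: cells stimulated with the agonist NPW; 0% = agonist with vehicle and 100% = vehicle without agonist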
OX1R antag-2 – OX1R (HCRTR1) antagonists, primary screen, fluorescence, CHO/OX1R cells, Fluo-8 calcium, orexin A | inhibition, % at 5 µM | actives 0.43% (n = 330,000) | Fluo-8 calcium fluorescence | Orexin/Hypocretin receptor type 1 (Homo sapiens), O43613;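 active means inhibition above its plate's threshold, mean inhibition of all tested compounds on the plate plus 3 SD, cut at about 37% in these data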;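 further: 0% = orexin A challenge wells and 100% = SB-334867-A antagonist wells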
GPR7 antag conf – GPR7 receptor antagonists, confirmation, cell-based, fluorescence, single concentration; shares compounds with GPR7 antag; GPR7-expressing cells, calcium fluorescence antagonist mode; inhibition, % at 4.4 µM; actives 52% (n = 2,400); AID 1952, 2009; in the data active means inhibition above about 24%;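 further: stimulated with the GPR7 agonist NPW; 0% = agonist plus vehicle and 100% = vehicle alone without agonist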
MCHR1 antag – MCHR1 antagonists in cells, counter-screen for GPR7 antagonist project, cell-based, fluorescence, human; shares compounds with GPR7 antag; MCHR1-expressing cells, fluorescence antagonist assay; inhibition, % at 4.4 µM; actives 62% (n = 2,400); AID 2148, 2009; in the data active means inhibition above about 22%;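 further: 0% = vehicle with agonist and 100% = vehicle without agonist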
* marks the source's active call; other numbers are inactive results; . = no result shown. Only some compounds are listed: those with a hit (about 4.5% of all), similar ones and a draw of the others.

SMILES	TAAR1 antag	CHO parental Ca	TAAR1 ag	OX1R antag-1	GPR7 antag	OX1R antag-2	GPR7 antag conf	MCHR1 antag
COC(=O)C1=C(C)N(C)C(=NCc2ccc(OC)cc2)NC1c1cccc(Cl)c1 (stereo unspecified)	-8	.	3	.	.	.	.	.
Cc1ccc(S(=O)(=O)/N=C(\N)Nc2nc(C)c3cc(C)c(C)cc3n2)cc1	-10	-12	2	18	30*	-45	14	21
Cc1ncsc1CCOC(=O)c1cccc([N+](=O)[O-])c1	-6	-9	1	33	22*	-1	-18	34*
O=[N+]([O-])c1ccc(N2CCN(c3ccc(F)cc3)CC2)cc1	13	18	-1	5	44*	10	23	37*
Cc1nc2c(OCc3ccc(F)c(F)c3)cccn2c1N(C)C(=O)CCC1CCCC1	34	.	2	.	.	.	.	.
C=CCOc1ccc(CN(C)CC(O)COc2cccc3ccccc23)cc1 (stereo unspecified)	9	2	19	7	33*	-4	47*	39*
CCn1cc(C(=O)Nc2nnc(C)s2)c(=O)c2cc(F)c(N3CCN(C(=O)c4ccco4)CC3)cc21	.	.	.	.	-10	.	.	.
O=C(NC1CCCC1)C(c1ccsc1)N(Cc1ccco1)C(=O)Cc1cccs1 (stereo unspecified)	9	-41	1	24	44*	-35	43*	31*
CCOC(=O)c1nc(C)n(-c2ccc([N+](=O)[O-])cc2)n1	-6	3	4	49*	-1	-32	.	.
COc1cc(-c2coc3c(C(=O)NCc4ccc(C(F)(F)F)cc4)cccc23)ccc1O	11	.	6	.	.	.	.	.
O=C(CN1CCN(c2ccccc2O)CC1)Nc1cccnc1Cl	3	10	3	21	-22	-17	.	.
O=C1NC(=Nc2ccccc2)c2c1cccc2[N+](=O)[O-]	-19	-5	5	74*	32*	-3	-4	-14
CCN(CC)S(=O)(=O)c1ccc(N2Cc3ccccc3C2=N)cc1	8	-15	2	10	22*	-21	-2	12
O=C1N(c2ccccc2)C[C@@H]2C[C@@H](c3cc4ccccc4o3)N3CCC[C@@]123	-10	.	1	.	25*	.	23	15
O=C(Nc1ccc(S(=O)(=O)N2CCCCC2)cc1)c1ccc(CN2CCOCC2)cc1	.	19	.	-1	60*	12	62*	83*
Cc1ccc(CN2C(=O)C(=O)c3cc(C)ccc32)cc1	33	-11	5	0	.	8	.	.
Cc1ccc2c(CSc3nncn3C)cc(=O)oc2c1C	-17	3	4	26	-8	-4	.	.
COC(=O)c1ccc(-c2ccc(/C=N/NC(=O)CC3(C)OCCCO3)o2)cc1	4	-16	3	17	24*	-18	0	11
CS(=O)(=O)c1ccc(-c2sc3ccccc3c2C(=O)NCCCN2CCOCC2)cc1	-5	-21	6	6	.	-25	.	.
O=C(NCc1ccccc1)c1cc(=O)c2ccccc2o1	0	-6	1	13	22*	1	-1	10
O=C(CSc1ccc(F)cc1)Nc1ccc2c(c1)C(=O)NC2=O	28	31	2	21	25*	0	36*	43*
Cc1ccc(OCCn2c(CCCO)nc3ccccc32)cc1	-17	-6	16	13	23*	-21	11	7
O=C1N=C(N2CCOCC2)SC1=Cc1ccco1	14	.	1	.	.	.	.	.
C[C@H]1CNC(=O)c2c(C(=O)N(C)Cc3ccccc3)ncn21	-3	.	0	.	.	.	.	.
O=S(=O)(c1ccc(Br)s1)N1CCN(c2ccnc3cc(Cl)ccc23)CC1	-10	9	3	13	28*	-2	37*	29*
SMILES	TAAR1 antag	CHO parental Ca	TAAR1 ag	OX1R antag-1	GPR7 antag	OX1R antag-2	GPR7 antag conf	MCHR1 antag
Cc1noc(C)c1CSc1nc2ccccc2c(=O)n1-c1ccccc1	4	-26	0	5	8	-26	.	.
O=c1cc(N2CCOCC2)[nH]c(=O)n1-c1ccc(Br)cc1	11	1	1	8	25*	-10	-12	8
O=C(c1ccccn1)N(Cc1ccco1)C1(C(=O)NC2CCCC2)CCCCC1	-5	-11	13	17	37*	-16	28*	21
O=C(NCCc1c[nH]c2ccccc12)c1ccc2[nH]c(=O)c(=O)[nH]c2c1	-7	1	0	-7	40*	-18	-23	12
Cn1cnc([N+](=O)[O-])c1Sc1ccc(C(C)(C)C)cc1	28	-2	42*	-2	27*	-1	38*	26*
N/C(=N\OC(=O)c1ccc(Br)o1)c1ccccn1	-8	6	1	11	3	-1	.	.
O=C(NCC(c1cccs1)N1CCOCC1)c1cc2ccccc2o1 (stereo unspecified)	-2	-13	6	21	-10	0	.	.
O=C(c1ccccc1)N1CCN(c2ncnc3c2cnn3-c2ccccc2)CC1	20	-5	11	15	-9	-32	.	.
COc1ccc(-c2noc(Cc3ccc(Cl)cc3)n2)cc1OC	-7	-21	2	4	25*	-26	-9	7
CC(C)CN(C(=O)COC(=O)c1cc2ccccc2oc1=O)C1CCS(=O)(=O)C1 (stereo unspecified)	.	.	.	.	-2	.	.	.
CCOC(=O)N1CCN(CC(O)COc2ccc(OC)cc2C(C)(C)C)CC1 (stereo unspecified)	3	-15	6	22	-9	-39	.	.
